Several values for one entry are separate records, joined by “and”; a condition that tells them apart may be missing. Identical values can stand only once. Like-named read-outs stand apart in the source and are kept apart here.
Columns and labels:
[1] = molecular target: rTAAR1(A5.42L) (Rattus norvegicus, UniProt Q923Y9, A193L); assay: cAMP agonist activity assay, rTAAR1; type: cell-based; conditions: for decrease in potency versus wild type: rTAAR1(A5.42L)
Summary of the method: (§1)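 Site-directed TAAR1 mutants were stably expressed in HEK293 cells (transfected, selected with G418). cAMP was measured with a HitHunter cAMP XS kit over concentration-response curves. Responses were expressed relative to the reference agonist at 10 μM (set as 100%). EC50 and Emax were obtained by curve fitting, averaged over N independent triplicate experiments, with SEM.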

[2] = molecular target: rTAAR1(M6.55T) (Rattus norvegicus, UniProt Q923Y9, M268T); assay: cAMP agonist activity assay, rTAAR1; type: cell-based
Chain of rTAAR1(M6.55T) (Q923Y9 whole entry M268T): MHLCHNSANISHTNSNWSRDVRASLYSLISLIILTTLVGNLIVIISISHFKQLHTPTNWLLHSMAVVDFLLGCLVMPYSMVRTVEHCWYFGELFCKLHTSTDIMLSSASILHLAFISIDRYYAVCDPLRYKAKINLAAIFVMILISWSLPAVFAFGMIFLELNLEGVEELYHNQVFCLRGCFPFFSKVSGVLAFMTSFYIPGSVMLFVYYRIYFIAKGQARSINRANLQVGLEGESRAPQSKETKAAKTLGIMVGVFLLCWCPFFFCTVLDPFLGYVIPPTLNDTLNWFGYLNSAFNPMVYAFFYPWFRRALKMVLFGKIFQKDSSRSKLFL

[3] = molecular target: mTAAR1(T6.55M) (Mus musculus, UniProt Q923Y8, T268M); assay: cAMP agonist activity assay, mTAAR1; type: cell-based
Chain of mTAAR1(T6.55M) (Q923Y8 whole entry T268M): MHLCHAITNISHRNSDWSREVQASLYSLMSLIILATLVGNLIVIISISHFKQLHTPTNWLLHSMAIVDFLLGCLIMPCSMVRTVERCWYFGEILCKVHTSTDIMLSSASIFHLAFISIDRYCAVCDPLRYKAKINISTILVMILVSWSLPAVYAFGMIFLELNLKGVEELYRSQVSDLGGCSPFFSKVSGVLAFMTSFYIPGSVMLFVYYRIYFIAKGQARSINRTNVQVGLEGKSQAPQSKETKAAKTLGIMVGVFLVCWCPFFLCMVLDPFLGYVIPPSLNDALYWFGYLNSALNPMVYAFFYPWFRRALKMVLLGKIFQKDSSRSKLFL

[4] = molecular target: rTAAR1(N7.39Y) (Rattus norvegicus, UniProt Q923Y9, N287Y); assay: cAMP agonist activity assay, rTAAR1; type: cell-based
Chain of rTAAR1(N7.39Y) (Q923Y9 whole entry N287Y): as the sequence (Q923Y9 whole entry M268T) above, with T268M, N287Y counted along it

[5] = molecular target: rTAAR1 (wild type rat TAAR1) (Rattus norvegicus, UniProt Q923Y9); assay: In vitro cAMP agonist activity assay; type: cell-based
Chain of rTAAR1 (wild type rat TAAR1) (Q923Y9 whole entry): as the sequence (Q923Y9 whole entry M268T) above, with T268M counted along it

[6] = molecular target: T1, mTAAR1 (wild type mouse TAAR1) (Mus musculus, UniProt Q923Y8); assay: In vitro cAMP agonist activity assay, wild type mTAAR1; type: cell-based
T1 sequence (Q923Y8 whole entry): as the sequence (Q923Y8 whole entry T268M) above, with M268T counted along it

[7] = molecular target: rTAAR1(M6.55T/N7.39Y) (Rattus norvegicus, UniProt Q923Y9, M268T/N287Y); assay: cAMP agonist activity assay, rTAAR1; type: cell-based
Chain of rTAAR1(M6.55T/N7.39Y) (Q923Y9 whole entry M268T/N287Y): as the sequence (Q923Y9 whole entry M268T) above, with N287Y counted along it

[8] = molecular target: mTAAR1(T6.55M/Y7.39N) (Mus musculus, UniProt Q923Y8, T268M/Y287N); assay: cAMP agonist activity assay, mTAAR1; type: cell-based
Chain of mTAAR1(T6.55M/Y7.39N) (Q923Y8 whole entry T268M/Y287N): as the sequence (Q923Y8 whole entry T268M) above, with Y287N counted along it

[9] = molecular target: mTAAR1(Y4.56F) (Mus musculus, UniProt Q923Y8, Y153F); assay: cAMP agonist activity assay, mTAAR1; type: cell-based; conditions: for increase in potency versus wild type: mTAAR1(Y4.56F)
Chain of mTAAR1(Y4.56F) (Q923Y8 whole entry Y153F): as the sequence (Q923Y8 whole entry T268M) above, with Y153F, M268T counted along it
Summary of the method: as §1

[10] = molecular target: mTAAR1(Y7.39N) (Mus musculus, UniProt Q923Y8, Y287N); assay: cAMP agonist activity assay, mTAAR1; type: cell-based
Chain of mTAAR1(Y7.39N) (Q923Y8 whole entry Y287N): as the sequence (Q923Y8 whole entry T268M) above, with M268T, Y287N counted along it

[11] = molecular target: T1, mTAAR1 (wild type mouse TAAR1); conditions: wild type receptors; cited from earlier work
[12] = molecular target: rTAAR1(A5.42I) (Rattus norvegicus, UniProt Q923Y9, A193I); assay: cAMP agonist activity assay, rTAAR1; type: cell-based; conditions: for decrease in potency versus wild type: rTAAR1(A5.42I)
Chain of rTAAR1(A5.42I) (Q923Y9 whole entry A193I): as the sequence (Q923Y9 whole entry M268T) above, with A193I, T268M counted along it
Summary of the method: as §1

[13] = molecular target: rTAAR1(A5.42T) (Rattus norvegicus, UniProt Q923Y9, A193T); assay: cAMP agonist activity assay, rTAAR1; type: cell-based
Chain of rTAAR1(A5.42T) (Q923Y9 whole entry A193T): as the sequence (Q923Y9 whole entry M268T) above, with A193T, T268M counted along it
Summary of the method: as §1

[14] = molecular target: rTAAR1(F4.56Y) (Rattus norvegicus, UniProt Q923Y9, F153Y); assay: cAMP agonist activity assay, rTAAR1; type: cell-based
Chain of rTAAR1(F4.56Y) (Q923Y9 whole entry F153Y): as the sequence (Q923Y9 whole entry M268T) above, with F153Y, T268M counted along it
Summary of the method: as §1

Chain of rTAAR1(A5.42L) (Q923Y9 whole entry A193L): as the sequence (Q923Y9 whole entry M268T) above, with A193L, T268M counted along it

Question: For `NCCc1ccc(Oc2ccc(O)cc2)c(I)c1` [Compound 1, 3-Iodothyronamine], which “decrease in potency versus wild type” value [1] is on record?
Answer: 2 fold

Question: And the “Emax ± SEM” value ([1]; rTAAR1 A5.42L (Table 3a), relative to 1)?
Answer: 100 ± 0%

Question: And the EC50 ([1]; read-out: EC50 ± SEM, rTAAR1 A5.42L (Table 3a))?
Answer: 58 ± 16 nM

Question: What about the EC50 ([2]; read-out: EC50 ± SEM) of the same molecule?
Answer: 129 ± 43 nM

Question: What about the “Emax ± SEM” value ([2]; relative to 1) of the same molecule?
Answer: 100 ±0%

Question: And the EC50 ([3]; read-out: EC50 ± SEM)?
Answer: 1420 ± 592 nM

Question: What about the “Emax ± SEM” value ([3]; relative to 1) of the same molecule?
Answer: 100 ± 0%

Question: What about the EC50 ([4]; read-out: EC50 ± SEM) of the same molecule?
Answer: 135 nM

Question: And the “Emax ± SEM” value ([4]; relative to 1)?
Answer: 100%

Question: And the EC50 ([5]; read-out: EC50 ± SEM, wild type rTAAR1, HEK293 cells, cAMP)?
Answer: 33 ± 3 nM

Question: What about the “Emax ± SEM” value ([5]; wild type rTAAR1, Emax = 100 % is the activity of 1 at 10 mM (so in the source)) of the same molecule?
Answer: 100± 0%

Question: And the “rTAAR1 selectivity: fold more potent for rTAAR1 compared to mTAAR1” value ([5]; wild type receptors)?
Answer: ~ 10 fold and 7–10 fold

Question: And the EC50 ([6]; read-out: EC50 ± SEM, wild type mTAAR1, HEK293 cells, cAMP)?
Answer: 314 ± 43 nM

Question: And the “improvement of potency at mTAAR1 on eliminating the β-phenyl ring of 2, 5 and 7” value ([6]; wild type mTAAR1)?
Answer: 24- to 32 fold

Question: And the “Emax ± SEM” value ([6]; wild type mTAAR1, Emax = 100 % is the activity of 1 at 10 mM (so in the source))?
Answer: 100 ± 0%

Question: What about the EC50 ([7]; read-out: EC50 ± SEM) of the same molecule?
Answer: 90 nM

Question: What about the “Emax ± SEM” value ([7]; relative to 1) of the same molecule?
Answer: 100%

Question: And the EC50 ([8]; read-out: EC50 ± SEM)?
Answer: 208 ± 60 nM

Question: What about the “Emax ± SEM” value ([8]; relative to 1) of the same molecule?
Answer: 100 ± 0%

Question: And the “increase in potency versus wild type” value [9]?
Answer: 5 fold

Question: And the EC50 ([10]; read-out: EC50 ± SEM)?
Answer: 251 ± 43 nM

Question: What about the “Emax ± SEM” value ([10]; relative to 1) of the same molecule?
Answer: 100 ± 0%

Question: And the “fold less potent for mTAAR1 compared to rTAAR1” value [11]?
Answer: 7 to 10 fold

Question: And the “decrease in potency versus wild type” value [12]?
Answer: 3 fold

Question: What about the “Emax ± SEM” value ([12]; rTAAR1 A5.42I (Table 3a), relative to 1) of the same molecule?
Answer: 100 ± 0%

Question: And the EC50 ([12]; read-out: EC50 ± SEM, rTAAR1 A5.42I (Table 3a))?
Answer: 108 ± 14 nM

Question: And the “fold less potent versus wild type” value ([13]; rTAAR1(A5.42T))?
Answer: 3 fold

Question: What about the “Emax ± SEM” value ([13]; rTAAR1 A5.42T, relative to 1) of the same molecule?
Answer: 100 ± 0%

Question: What about the EC50 ([13]; read-out: EC50 ± SEM, rTAAR1 A5.42T) of the same molecule?
Answer: 88 ± 13 nM

Question: Which EC50 [1] does the source give for `NCCc1ccc(O)cc1` [Tyramine, tyramine] here?
Answer: ~2000 nM

Question: What about the “decrease in potency versus wild type” value [1] of the same molecule?
Answer: 31 fold

Question: What about the Emax ([1]; read-out: Emax ± SEM) of the same molecule?
Answer: 102 ± 18%

Question: What about the EC50 [5] of the same molecule?
Answer: 65 ± 1 nM

Question: And the Emax ([5]; read-out: Emax ± SEM)?
Answer: 119 ± 7%

Question: What about the EC50 [6] of the same molecule?
Answer: 271 ± 52 nM

Question: And the Emax ([6]; read-out: Emax ± SEM)?
Answer: 110 ± 2%

Question: And the EC50 [9]?
Answer: 40 ± 13 nM

Question: And the “increase in potency versus wild type” value [9]?
Answer: 7 fold

Question: And the Emax ([9]; read-out: Emax ± SEM)?
Answer: 118 ± 8%

Question: What about the “fold less potent for mTAAR1 compared to rTAAR1” value [11] of the same molecule?
Answer: 7 to 10 fold

Question: What about the EC50 [12] of the same molecule?
Answer: > 10000 nM

Question: And the “decrease in potency versus wild type” value [12]?
Answer: 154 fold

Question: And the Emax ([12]; read-out: Emax ± SEM)?
Answer: 49 ± 7%

Question: What about the EC50 [13] of the same molecule?
Answer: > 10000 nM

Question: And the “fold less potent versus wild type” value ([13]; rTAAR1(A5.42T))?
Answer: 154 fold

Question: What about the “less efficacious than wild type” value ([13]; rTAAR1(A5.42T)) of the same molecule?
Answer: 50%

Question: And the Emax ([13]; read-out: Emax ± SEM)?
Answer: 69 ± 5%

Question: And the EC50 [14]?
Answer: 54 ± 11 nM

Question: What about the Emax ([14]; read-out: Emax ± SEM) of the same molecule?
Answer: 108 ± 6%

From publication PMC2677188 (ACS chemical biology, 2009)
